Experimental data reported in article PMC6688905 (Journal of medicinal chemistry, 2018).
Entries after “also recorded” stand apart in the source; their conditions may differ. Blank lines part the entries; values can stand above or below the molecule they belong to.

Columns and labels:
[1] = NMR-based reactivity of electrophile toward Nα-acetyl lysine; format: physicochemical; conditions: 100 mM phosphate buffer pH 7.4, ten-fold excess of N^α-acetyl lysine, 25 °C
PI3Kα (p110α/p85α) = PI3Kα (p110α/p85α) (Homo sapiens, UniProt P42336); test: MS timecourse for covalent modification of PI3K; conditions: 4 μM neolymphostin A with 2 μM PI3Kα
Chain of PI3Kα (p110α/p85α) (P42336 whole entry, species assumed): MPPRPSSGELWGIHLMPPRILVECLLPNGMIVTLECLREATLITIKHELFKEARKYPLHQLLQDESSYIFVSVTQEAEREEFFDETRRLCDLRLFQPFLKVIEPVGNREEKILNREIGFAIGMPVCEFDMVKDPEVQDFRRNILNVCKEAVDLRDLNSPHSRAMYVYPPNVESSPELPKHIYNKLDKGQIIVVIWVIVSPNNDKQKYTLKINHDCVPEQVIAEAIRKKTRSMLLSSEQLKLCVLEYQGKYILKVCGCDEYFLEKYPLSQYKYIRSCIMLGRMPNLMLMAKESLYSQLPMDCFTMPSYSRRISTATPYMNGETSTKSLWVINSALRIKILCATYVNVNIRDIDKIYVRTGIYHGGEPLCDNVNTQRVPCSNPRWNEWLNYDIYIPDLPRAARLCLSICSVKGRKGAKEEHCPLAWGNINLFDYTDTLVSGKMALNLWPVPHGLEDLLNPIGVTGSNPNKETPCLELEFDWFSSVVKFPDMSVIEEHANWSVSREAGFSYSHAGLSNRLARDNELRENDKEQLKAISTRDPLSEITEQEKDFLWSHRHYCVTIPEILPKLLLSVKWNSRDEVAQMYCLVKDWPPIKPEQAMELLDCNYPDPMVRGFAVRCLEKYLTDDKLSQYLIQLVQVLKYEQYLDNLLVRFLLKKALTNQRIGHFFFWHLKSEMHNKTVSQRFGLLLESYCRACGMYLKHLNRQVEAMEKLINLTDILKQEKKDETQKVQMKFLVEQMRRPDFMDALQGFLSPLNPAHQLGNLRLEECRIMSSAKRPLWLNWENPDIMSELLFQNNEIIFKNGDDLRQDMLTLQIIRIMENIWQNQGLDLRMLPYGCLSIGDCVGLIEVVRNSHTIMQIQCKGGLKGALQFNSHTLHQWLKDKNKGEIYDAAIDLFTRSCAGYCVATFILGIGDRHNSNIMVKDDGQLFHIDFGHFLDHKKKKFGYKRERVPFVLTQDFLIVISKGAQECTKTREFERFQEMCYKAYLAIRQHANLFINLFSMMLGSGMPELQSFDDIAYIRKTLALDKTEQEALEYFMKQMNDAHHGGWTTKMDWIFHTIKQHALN
Chain of PI3Kα (p110α/p85α) (P27986 whole entry partner, species assumed): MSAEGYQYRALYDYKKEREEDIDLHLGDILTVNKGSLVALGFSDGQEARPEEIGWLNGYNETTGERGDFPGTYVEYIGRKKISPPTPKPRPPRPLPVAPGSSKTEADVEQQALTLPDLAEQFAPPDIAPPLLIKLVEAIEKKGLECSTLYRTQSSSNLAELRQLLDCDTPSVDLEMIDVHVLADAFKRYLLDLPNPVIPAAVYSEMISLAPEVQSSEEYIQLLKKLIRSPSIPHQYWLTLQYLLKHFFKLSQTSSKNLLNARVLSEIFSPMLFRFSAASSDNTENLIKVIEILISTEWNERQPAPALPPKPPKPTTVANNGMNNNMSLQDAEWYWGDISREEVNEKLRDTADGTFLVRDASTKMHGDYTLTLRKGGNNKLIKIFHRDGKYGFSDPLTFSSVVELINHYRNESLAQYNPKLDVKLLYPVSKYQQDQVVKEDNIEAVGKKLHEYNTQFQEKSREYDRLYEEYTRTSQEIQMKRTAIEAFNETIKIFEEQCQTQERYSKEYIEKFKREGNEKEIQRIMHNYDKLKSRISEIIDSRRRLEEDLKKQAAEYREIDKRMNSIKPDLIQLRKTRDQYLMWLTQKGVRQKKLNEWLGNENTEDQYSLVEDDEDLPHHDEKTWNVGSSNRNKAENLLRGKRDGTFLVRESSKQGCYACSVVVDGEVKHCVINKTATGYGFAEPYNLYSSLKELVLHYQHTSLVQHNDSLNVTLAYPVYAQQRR

PI3Kα = PI3Kα (Homo sapiens, UniProt P42336); test: KINOMEscan kinase selectivity panel; format: binding; conditions: 1 μM
Chain of PI3Kα (P42336 whole entry): as the sequence (P42336 whole entry, species assumed) above

[2] = target: T1, Polo-like kinase 4 (PLK4) (Homo sapiens, UniProt O00444); test: KINOMEscan kinase selectivity panel; format: binding; conditions: 1 μM
T1 sequence (O00444 1-970): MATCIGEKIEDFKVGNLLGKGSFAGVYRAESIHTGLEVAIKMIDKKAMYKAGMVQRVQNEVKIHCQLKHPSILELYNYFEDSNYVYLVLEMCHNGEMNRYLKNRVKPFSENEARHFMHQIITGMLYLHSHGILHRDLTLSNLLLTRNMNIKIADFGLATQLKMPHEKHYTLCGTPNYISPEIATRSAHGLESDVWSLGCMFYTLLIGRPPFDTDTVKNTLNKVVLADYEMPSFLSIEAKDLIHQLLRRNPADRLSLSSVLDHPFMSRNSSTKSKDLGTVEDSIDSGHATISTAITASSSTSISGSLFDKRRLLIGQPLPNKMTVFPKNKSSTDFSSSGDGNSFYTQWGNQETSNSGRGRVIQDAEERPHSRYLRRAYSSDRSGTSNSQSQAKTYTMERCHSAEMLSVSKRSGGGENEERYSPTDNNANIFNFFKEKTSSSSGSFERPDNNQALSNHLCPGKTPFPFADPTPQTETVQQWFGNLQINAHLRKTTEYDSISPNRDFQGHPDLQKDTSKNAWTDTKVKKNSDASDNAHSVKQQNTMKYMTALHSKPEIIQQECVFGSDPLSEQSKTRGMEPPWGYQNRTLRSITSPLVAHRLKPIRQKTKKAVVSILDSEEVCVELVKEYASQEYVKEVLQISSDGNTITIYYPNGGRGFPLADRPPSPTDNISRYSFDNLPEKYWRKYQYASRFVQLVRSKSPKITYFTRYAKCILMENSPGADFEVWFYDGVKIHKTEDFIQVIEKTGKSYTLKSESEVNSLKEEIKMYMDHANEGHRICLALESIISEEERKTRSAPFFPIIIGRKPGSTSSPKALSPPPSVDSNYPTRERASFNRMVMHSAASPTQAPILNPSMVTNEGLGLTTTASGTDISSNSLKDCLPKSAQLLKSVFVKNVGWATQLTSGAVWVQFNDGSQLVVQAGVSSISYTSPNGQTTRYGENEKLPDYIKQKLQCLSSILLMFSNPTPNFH

aurora kinase A (AURKA) = target: T2, aurora kinase A (AURKA) (Homo sapiens, UniProt O14965); test: KINOMEscan kinase selectivity panel; format: binding; conditions: 1 μM
T2 sequence (O14965 1-403): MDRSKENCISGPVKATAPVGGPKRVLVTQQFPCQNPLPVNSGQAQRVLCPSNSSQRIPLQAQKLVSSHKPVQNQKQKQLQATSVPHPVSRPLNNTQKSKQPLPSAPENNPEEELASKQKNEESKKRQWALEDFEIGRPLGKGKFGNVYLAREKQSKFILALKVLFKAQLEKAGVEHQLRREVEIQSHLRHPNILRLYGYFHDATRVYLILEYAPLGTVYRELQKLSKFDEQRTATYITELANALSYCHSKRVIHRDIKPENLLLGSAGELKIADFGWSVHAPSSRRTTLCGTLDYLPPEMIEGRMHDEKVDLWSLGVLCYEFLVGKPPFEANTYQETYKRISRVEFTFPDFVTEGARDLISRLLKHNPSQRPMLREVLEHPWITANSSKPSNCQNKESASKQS

aurora kinase B (AURKB) = aurora kinase B (AURKB) (Homo sapiens, UniProt Q96GD4); test: KINOMEscan kinase selectivity panel; format: binding; conditions: 1 μM
Chain of aurora kinase B (AURKB) (Q96GD4 whole entry): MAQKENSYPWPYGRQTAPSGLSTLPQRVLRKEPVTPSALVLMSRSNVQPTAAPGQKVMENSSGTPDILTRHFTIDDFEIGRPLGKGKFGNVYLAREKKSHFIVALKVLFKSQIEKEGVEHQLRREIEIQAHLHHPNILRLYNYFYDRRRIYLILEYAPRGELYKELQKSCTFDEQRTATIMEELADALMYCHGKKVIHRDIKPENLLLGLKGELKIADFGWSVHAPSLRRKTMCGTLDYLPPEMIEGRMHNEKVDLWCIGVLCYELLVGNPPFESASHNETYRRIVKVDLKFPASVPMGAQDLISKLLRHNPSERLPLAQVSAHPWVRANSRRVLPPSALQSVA

[3] = target: c-Jun N-terminal kinase 1 (JNK1) (Homo sapiens, UniProt P45983); test: KINOMEscan kinase selectivity panel; format: binding; conditions: 1 μM
Chain of c-Jun N-terminal kinase 1 (JNK1) (P45983 whole entry): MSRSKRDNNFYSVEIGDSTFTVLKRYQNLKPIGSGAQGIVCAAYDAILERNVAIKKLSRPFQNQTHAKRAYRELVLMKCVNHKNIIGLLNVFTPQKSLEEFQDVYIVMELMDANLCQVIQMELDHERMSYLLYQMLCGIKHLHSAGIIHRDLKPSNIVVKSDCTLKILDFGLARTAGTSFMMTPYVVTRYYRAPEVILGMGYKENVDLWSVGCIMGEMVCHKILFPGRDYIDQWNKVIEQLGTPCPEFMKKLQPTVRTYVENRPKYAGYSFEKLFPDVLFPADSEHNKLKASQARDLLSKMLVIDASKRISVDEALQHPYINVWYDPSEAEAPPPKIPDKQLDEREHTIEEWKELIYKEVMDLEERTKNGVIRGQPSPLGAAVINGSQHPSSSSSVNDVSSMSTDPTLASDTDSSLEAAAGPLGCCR

[4] = target: c-Jun N-terminal kinase 2 (JNK2) (Homo sapiens, UniProt P45984); test: KINOMEscan kinase selectivity panel; format: binding; conditions: 1 μM
Chain of c-Jun N-terminal kinase 2 (JNK2) (P45984 whole entry): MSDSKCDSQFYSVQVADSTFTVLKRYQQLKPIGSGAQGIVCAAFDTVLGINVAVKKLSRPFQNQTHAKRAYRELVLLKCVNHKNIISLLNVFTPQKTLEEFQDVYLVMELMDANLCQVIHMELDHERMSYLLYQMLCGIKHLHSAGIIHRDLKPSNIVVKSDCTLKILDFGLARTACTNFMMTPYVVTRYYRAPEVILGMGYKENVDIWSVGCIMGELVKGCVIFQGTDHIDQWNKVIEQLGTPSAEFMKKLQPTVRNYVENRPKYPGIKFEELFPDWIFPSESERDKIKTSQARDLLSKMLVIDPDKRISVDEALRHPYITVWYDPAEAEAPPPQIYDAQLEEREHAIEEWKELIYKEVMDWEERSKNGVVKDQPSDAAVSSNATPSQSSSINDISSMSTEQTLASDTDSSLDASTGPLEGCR

[5] = target: c-Jun N-terminal kinase 3 (JNK3) (Homo sapiens, UniProt P53779); test: KINOMEscan kinase selectivity panel; format: binding; conditions: 1 μM
Chain of c-Jun N-terminal kinase 3 (JNK3) (P53779 whole entry): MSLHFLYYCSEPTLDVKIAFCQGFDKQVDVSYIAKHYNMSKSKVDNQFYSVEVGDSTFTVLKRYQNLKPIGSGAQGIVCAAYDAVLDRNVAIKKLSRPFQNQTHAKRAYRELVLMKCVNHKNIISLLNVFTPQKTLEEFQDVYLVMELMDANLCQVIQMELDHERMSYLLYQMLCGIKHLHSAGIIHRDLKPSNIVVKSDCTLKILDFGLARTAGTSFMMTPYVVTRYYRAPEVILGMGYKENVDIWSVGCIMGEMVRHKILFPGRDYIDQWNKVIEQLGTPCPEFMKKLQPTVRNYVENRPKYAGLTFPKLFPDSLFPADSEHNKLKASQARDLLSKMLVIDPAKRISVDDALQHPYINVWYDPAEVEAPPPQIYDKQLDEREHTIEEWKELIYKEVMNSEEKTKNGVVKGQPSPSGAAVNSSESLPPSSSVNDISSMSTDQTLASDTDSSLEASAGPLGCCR

[6] = test system: AKT phosphorylation (Ser473, Thr308) in EGF-stimulated HeLa cells; test: PI3K inhibition in live cells, Western blot of AKT phosphorylation; format: cell-based; conditions: serum-starved HeLa cells, 10 min pretreatment, EGF stimulation
Summary of the method: (§1)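 HeLa cells were serum-starved overnight, then pretreated 10 min with test compound at the indicated concentrations and stimulated with 10 ng mL−1 EGF for 5 min. Cells were lysed in boiling SDS sample buffer and protein was quantified at 660 nm. Equal protein was run on SDS-PAGE, Western-blotted with ECL detection, and probed for AKT, pAKT Ser473/Thr308, ERK1/2, pERK1/2 Thr202/Tyr204, EGFR, pEGFR Tyr1068 and GAPDH.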

[7] = test system: EGFR and ERK1/2 phosphorylation in EGF-stimulated HeLa cells; test: PI3K inhibition in live cells, Western blot of EGFR and ERK1/2 phosphorylation; format: cell-based; conditions: serum-starved HeLa cells, 10 min pretreatment, EGF stimulation
Summary of the method: as §1

[8] = test system: National Cancer Institute 60-cell line panel; test: NCI 60-cell line anticancer screen; format: cell-based; conditions: read-out: GI50 values
Summary of the method: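 Cancer cell lines covering leukemia, non-small cell lung, colon, CNS, melanoma, ovarian, renal, prostate and breast were tested with 5-point dose-response curves, top concentration 50 μM. GI50, TGI and LC50 were calculated from the curves.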

[9] = behaviour in buffer at higher concentrations; format: physicochemical

Compound: CO/C=C/C(=O)c1ccccn1 [compound 6, (E)-3-methoxy-1-(pyridin-2-yl)prop-2-en-1-one]
reaction with N^α-acetyl lysine [1]: no reaction was observed

time to complete covalent modification of the kinase (PI3Kα (p110α/p85α)): ≤ 2 min | % vs. control (PI3Kα): 0% | % vs. control [2]: 0.95% | % vs. control (aurora kinase A (AURKA)): 1.5% | % vs. control (aurora kinase B (AURKB)): 1.9% | % vs. control [3]: 0.25% | % vs. control [4]: 0.15% | % vs. control [5]: 0.2%
Compound: CO/C=C/C(=O)c1cc2c3c(c(N)cc(NC(=O)C(C)C)c3n1)N=C2 [neolymphostin, neolymphostin A]
effect on AKT phosphorylation [6]: blocked phosphorylation of AKT at S473 and T308 | effect on EGFR or ERK1/2 phosphorylation [7]: did not affect phosphorylation of EGFR or ERK1/2; also recorded: no apparent effect | GI50 [8]: 6 to 840 nM | solubility behaviour [9]: appears to aggregate and “crash out” of solution at higher concentrations in buffer

Compound: CC(C)C(=O)Nc1cc(N)c2c3c(cc(C(=O)CCO)nc13)C=N2 [neolymphostinol]
effect on AKT phosphorylation [6]: largely unaffected

Compound: COC[C@H]1OC(=O)c2coc3c2[C@@]1(C)C1=C(C3=O)[C@@H]2CCC(=O)[C@@]2(C)C[C@H]1OC(C)=O [wortmannin, reference compound]
effect on AKT phosphorylation [6]: blocked phosphorylation of AKT on Ser473 and Thr308 | effect on EGFR or ERK1/2 phosphorylation [7]: without affecting phosphorylation of EGFR or ERK1/2
